Reference: ChEMBL document CHEMBL3808349, “Antineoplastic Agents. 585. Isolation of Bridelia ferruginea Anticancer Podophyllotoxins and Synthesis of 4-Aza-podophyllotoxin Structural Modifications” (2016)
Values after ≈ are worked out from the molar mass of the structure shown.

Tests used:
Assay type in all cases: functional
[1] = Growth inhibition of human BxPC3 cells measured after 48 hrs by sulforhodamine B assay; conditions: BXPC-3, 48 h
How it was run: (§1)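 Cells were seeded in RPMI1640 with 5% fetal bovine serum and incubated 24 h before serial dilutions of sample were added. After 48 h exposure, cells were fixed with trichloroacetic acid and stained with sulforhodamine B, and optical density was read by plate reader.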

[2] = Growth inhibition of human DU145 cells measured after 48 hrs by sulforhodamine B assay; conditions: DU-145, 48 h; how it was run: as §1
[3] = Growth inhibition of human SF268 cells measured after 48 hrs by sulforhodamine B assay; conditions: SF-268, 48 h; how it was run: as §1
[4] = Growth inhibition of human KM20L2 cells measured after 48 hrs by sulforhodamine B assay; conditions: KM-20L2, 48 h; how it was run: as §1
[5] = tested on: NCI-H460; assay: Growth inhibition of human NCI-H460 cells measured after 48 hrs by sulforhodamine B assay; conditions: NCI-H460, 48 h; how it was run: as §1
[6] = tested on: MCF7; assay: Growth inhibition of human MCF7 cells measured after 48 hrs by sulforhodamine B assay; conditions: MCF7, 48 h; how it was run: as §1
[7] = tested on: P388; assay: Growth inhibition of mouse P388 cells measured after 48 hrs by sulforhodamine B assay; conditions: P388, 48 h, read-out: ED50 (the source's name)

Work on `COc1cc(C2C3=C(COC3=O)N(CCc3ccc([N+](=O)[O-])cc3)c3cc4c(cc32)OCO4)cc(OC)c1OC` (centres undefined) yielded a GI50 [1] of 0.39 µg/mL (≈ 0.714 µM), a GI50 [2] of 0.3 µg/mL (≈ 0.549 µM) and a GI50 [3] of 0.2 µg/mL (≈ 0.366 µM). The GI50 [4] was 0.26 µg/mL (≈ 0.476 µM), the GI50 [5] was 0.3 µg/mL (≈ 0.549 µM) and the GI50 [6] was 0.08 µg/mL (≈ 0.146 µM).

In the case of `COc1cc(C2C3=C(COC3=O)N(C3CCC3)c3cc4c(cc32)OCO4)cc(OC)c1OC` (centres undefined), the GI50 [1] was 0.04 µg/mL (≈ 0.0886 µM), the GI50 [2] was 0.047 µg/mL (≈ 0.104 µM) and the GI50 [3] was 0.026 µg/mL (≈ 0.0576 µM). The GI50 [4] was 0.032 µg/mL (≈ 0.0709 µM), the EC50 [7] was 0.24 µg/mL (≈ 0.532 µM) and the GI50 [5] was 0.028 µg/mL (≈ 0.062 µM). For the same compound, the GI50 [6] was 0.026 µg/mL (≈ 0.0576 µM).

For `COc1cc(C2C3=C(COC3=O)N(CCc3ccccn3)c3cc4c(cc32)OCO4)cc(OC)c1OC` (centres undefined), the GI50 [1] was 0.38 µg/mL (≈ 0.756 µM), the GI50 [2] was 0.42 µg/mL (≈ 0.836 µM) and the GI50 [3] was 0.33 µg/mL (≈ 0.657 µM). For the same compound, the GI50 [4] was 0.29 µg/mL (≈ 0.577 µM), the EC50 [7] was 2.5 µg/mL (≈ 4.97 µM) and the GI50 [5] was 0.34 µg/mL (≈ 0.677 µM). It also gave a GI50 [6] of 0.32 µg/mL (≈ 0.637 µM).

For `COc1cc([C@@H]2c3cc4c(cc3[C@H](O)[C@H]3COC(=O)[C@H]23)OCO4)cc(OC)c1OC` [PODOFILOX], the EC50 [7] was 0.0043 µg/mL (≈ 0.0104 µM).

`COc1cc(C2C3=C(COC3=O)N(CCCn3ccnc3)c3cc4c(cc32)OCO4)cc(OC)c1OC` (centres undefined) showed a GI50 [1] of 2.9 µg/mL (≈ 5.74 µM), a GI50 [2] of 2.1 µg/mL (≈ 4.15 µM) and a GI50 [3] of 2.5 µg/mL (≈ 4.95 µM). The GI50 [4] was 2.2 µg/mL (≈ 4.35 µM), the EC50 [7] was 2 µg/mL (≈ 3.96 µM) and the GI50 [5] was 3 µg/mL (≈ 5.93 µM). For the same compound, the GI50 [6] was 0.64 µg/mL (≈ 1.27 µM).

`COc1cc(C2C3=C(COC3=O)N(C3CCCCC3)c3cc4c(cc32)OCO4)cc(OC)c1OC` (centres undefined) showed a GI50 [1] of 0.17 µg/mL (≈ 0.355 µM), a GI50 [2] of 0.27 µg/mL (≈ 0.563 µM) and a GI50 [3] of 0.066 µg/mL (≈ 0.138 µM). For the same compound, the GI50 [4] was 0.24 µg/mL (≈ 0.5 µM), the EC50 [7] was 3.4 µg/mL (≈ 7.09 µM) and the GI50 [5] was 0.27 µg/mL (≈ 0.563 µM). For the same compound, the GI50 [6] was 0.052 µg/mL (≈ 0.108 µM).

In the case of `COc1cc(C2C3=C(COC3=O)N(CCO)c3cc4c(cc32)OCO4)cc(OC)c1OC` (centres undefined), the GI50 [1] was 0.6 µg/mL (≈ 1.36 µM), the GI50 [2] was 1.3 µg/mL (≈ 2.94 µM) and the GI50 [3] was 0.41 µg/mL (≈ 0.929 µM). The GI50 [4] was 0.52 µg/mL (≈ 1.18 µM), the EC50 [7] was 2 µg/mL (≈ 4.53 µM) and the GI50 [5] was 0.58 µg/mL (≈ 1.31 µM). It also gave a GI50 [6] of 0.37 µg/mL (≈ 0.838 µM).

Work on `COc1cc(C2C3=C(COC3=O)N(CCc3ccc(Cl)cc3)c3cc4c(cc32)OCO4)cc(OC)c1OC` (centres undefined) yielded a GI50 [1] of 0.54 µg/mL (≈ 1.01 µM), a GI50 [2] of 0.31 µg/mL (≈ 0.578 µM) and a GI50 [3] of 0.35 µg/mL (≈ 0.653 µM). For the same compound, the GI50 [4] was 0.37 µg/mL (≈ 0.69 µM), the EC50 [7] was 2.6 µg/mL (≈ 4.85 µM) and the GI50 [5] was 0.3 µg/mL (≈ 0.56 µM). It also gave a GI50 [6] of 0.34 µg/mL (≈ 0.634 µM).

Work on `COc1cc(C2C3=C(COC3=O)Nc3cc(OC)c(OC)c(OC)c32)cc(OC)c1OC` (centres undefined) yielded a GI50 [1] of 5.6 µg/mL (≈ 12.6 µM), a GI50 [2] of 3.3 µg/mL (≈ 7.44 µM) and a GI50 [3] of 3.6 µg/mL (≈ 8.12 µM). For the same compound, the EC50 [7] was 1.3 µg/mL (≈ 2.93 µM), the GI50 [5] was 3.6 µg/mL (≈ 8.12 µM) and the GI50 [6] was 1.7 µg/mL (≈ 3.83 µM).

In the case of `COc1cc([C@H]2c3cc4c(cc3C[C@H]3COC(=O)[C@H]32)OCO4)cc(OC)c1OC` [ISOPICRODEOXYPODOPHYLLOTOXIN], the EC50 [7] was < 0.1 µg/mL.

In the case of `COc1cc(C2C3=C(COC3=O)N(Cc3ccc(F)cc3)c3cc4c(cc32)OCO4)cc(OC)c1OC` (centres undefined), the GI50 [1] was 0.046 µg/mL (≈ 0.091 µM), the GI50 [2] was 0.047 µg/mL (≈ 0.093 µM) and the GI50 [3] was 0.03 µg/mL (≈ 0.0593 µM). For the same compound, the GI50 [4] was 0.033 µg/mL (≈ 0.0653 µM), the EC50 [7] was 1.9 µg/mL (≈ 3.76 µM) and the GI50 [5] was 0.031 µg/mL (≈ 0.0613 µM). For the same compound, the GI50 [6] was 0.037 µg/mL (≈ 0.0732 µM).

`COc1cc(C2C3=C(COC3=O)N(C3CCCC3)c3cc4c(cc32)OCO4)cc(OC)c1OC` (centres undefined) showed a GI50 [1] of 0.083 µg/mL (≈ 0.178 µM), a GI50 [2] of 0.27 µg/mL (≈ 0.58 µM) and a GI50 [3] of 0.062 µg/mL (≈ 0.133 µM). The GI50 [4] was 0.12 µg/mL (≈ 0.258 µM), the GI50 [5] was 0.16 µg/mL (≈ 0.344 µM) and the GI50 [6] was 0.045 µg/mL (≈ 0.0967 µM).

In the case of `COc1cc([C@@H]2c3cc4c(cc3C[C@H]3COC(=O)[C@@H]32)OCO4)cc(OC)c1OC` [DESOXYPODOPHYLLOTOXIN], the GI50 [1] was 0.00044 µg/mL (≈ 0.0011 µM), the GI50 [2] was 0.0017 µg/mL (≈ 0.00427 µM) and the GI50 [3] was 0.00056 µg/mL (≈ 0.00141 µM). For the same compound, the GI50 [4] was 0.0014 µg/mL (≈ 0.00351 µM), the EC50 [7] was 0.029 µg/mL (≈ 0.0728 µM) and the GI50 [5] was 0.0018 µg/mL (≈ 0.00452 µM). It also gave a GI50 [6] of 0.0027 µg/mL (≈ 0.00678 µM).

`COc1cc(C2C3=C(COC3=O)N(Cc3ccco3)c3cc4c(cc32)OCO4)cc(OC)c1O` (centres undefined) showed a GI50 [1] of 1 µg/mL (≈ 2.16 µM), a GI50 [2] of 0.39 µg/mL (≈ 0.842 µM) and a GI50 [3] of 0.061 µg/mL (≈ 0.132 µM). The EC50 [7] was 0.89 µg/mL (≈ 1.92 µM), the GI50 [5] was 0.24 µg/mL (≈ 0.518 µM) and the GI50 [6] was 0.054 µg/mL (≈ 0.117 µM).

In the case of `COc1cc(C2C3=C(COC3=O)N(CCN(C)C)c3cc4c(cc32)OCO4)cc(OC)c1OC` (centres undefined), the GI50 [1] was 0.43 µg/mL (≈ 0.918 µM), the GI50 [2] was 2.5 µg/mL (≈ 5.34 µM) and the GI50 [3] was 0.46 µg/mL (≈ 0.982 µM). For the same compound, the GI50 [4] was 0.51 µg/mL (≈ 1.09 µM), the EC50 [7] was 0.18 µg/mL (≈ 0.384 µM) and the GI50 [5] was 1 µg/mL (≈ 2.13 µM). The GI50 [6] was 0.29 µg/mL (≈ 0.619 µM).
